Screens as filed in PubChem BioAssay.
An excerpt weighted towards active compounds, which were near 2.6% of everything screened.
UCH37 DUB inh: human UCH37 deubiquitinating enzyme inhibition. inhibition, % (no concentration beside the values). 0.33% of 330,000 active. AID 588478. purified proteasome/UCH37, Ub-AMC cleavage fluorescence;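 active = mean inhibition over replicate wells above about 20%, limit read from the data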;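 also: 0% = compound-free wells with enzyme and 100% = wells lacking proteasome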
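Material: Human UCH37 enzyme supplied as purified proteasome complex | Schedule: 30 min preincubation with enzyme, 25 min cleavage at room temperature | Detection: AMC fluorescence 355/460 nm | Measure: % inhibition of Ub-AMC cleavage fluorescence | Controls: Wells without proteasome as full block, compound-free enzyme plus substrate as uninhibited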
SENP7 inh: SENP7 protease inhibition. Q9BQF6. recombinant SENP7, Z-RLRGG-aminoluciferin luminescence, 40 min. inhibition, % at 5 µM. 1.5% of 330,000 active;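 active = inhibition above about 50% at the single test dose, limit read from the data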;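 also: plate controls were DMSO with enzyme for no effect and no enzyme buffer wells for full effect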
SENP1 FRET inh: inhibitors of human SENP1 SUMO protease catalytic domain | Q9P0U3 | recombinant SENP1 catalytic domain, CyPet-SUMO1-YPet FRET cleavage | AID 624204 | 0.21% of 360,000 active | inhibition, % at 10 µM;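 active = inhibition at least 30% at 10 µM, raw YFP signal under a set limit, fluorescence ratio 0.5 to 1.5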;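 also: 0% = enzyme with DMSO and 100% = no enzyme wells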
Target sequence (Q9P0U3 419-644 limits assumed): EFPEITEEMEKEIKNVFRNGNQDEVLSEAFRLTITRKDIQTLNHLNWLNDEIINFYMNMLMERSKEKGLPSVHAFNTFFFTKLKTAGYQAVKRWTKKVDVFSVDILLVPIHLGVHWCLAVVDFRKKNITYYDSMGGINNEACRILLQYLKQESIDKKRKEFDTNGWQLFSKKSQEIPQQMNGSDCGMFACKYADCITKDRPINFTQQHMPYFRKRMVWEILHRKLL
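Test system: human SENP1 catalytic domain; medium: Tris pH 8 buffer plus EDTA, NaCl, BME, BSA, NP40, catalase; incubation: 50 min reaction at room temperature; technique: FRET, CFP and YFP emission; controls: no-enzyme low control and enzyme-plus-DMSO high control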
SENP8 block-1: SENP8 (human) protease inhibition; Q96LD8; recombinant SENP8, Nedd8 substrate fluorescence; inhibition, % at 20 µM; 0.64% of 360,000 active; in the data active = inhibition mostly above about 40%, no sharp cut-off; inactive = mostly below about 27%
Target sequence (Q96LD8 whole entry, looked up): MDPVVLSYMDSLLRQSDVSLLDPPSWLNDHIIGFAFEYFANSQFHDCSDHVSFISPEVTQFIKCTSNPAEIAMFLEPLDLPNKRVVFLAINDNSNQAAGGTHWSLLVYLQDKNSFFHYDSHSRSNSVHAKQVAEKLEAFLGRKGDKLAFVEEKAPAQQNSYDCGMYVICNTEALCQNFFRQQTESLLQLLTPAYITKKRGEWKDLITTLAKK
SENP8 block-2: SENP8 protease inhibition; purified SENP8, Z-RLRGG-aminoluciferin cleavage, luminescence; Q96LD8; AID 2540; inhibition, % at 10 µM; 1.2% of 330,000 active; in the data active = inhibition above about 50%
SENP6 block: blocks the human protease SENP6 | 1.8% of 330,000 active | AID 2599 | inhibition, % at 10 µM | Q9GZR1 | Recombinant SENP6 catalytic domain, aminoluciferin luminescence;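 active = inhibition above about 50% at the single tested dose, limit read from the data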;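 also: plate controls were DMSO wells with enzyme for no effect and DMSO wells lacking enzyme for full effect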
SENP8 confirm: human SENP8 inhibition, confirmed. shares compounds with SENP7 inh. Recombinant SENP8, Z-RLRGG-aminoluciferin luminescence, 60 min. inhibition, % at 12.5 µM. 40% of 6,200 active;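 active = mean inhibition across replicates above about 50%, limit read from the data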
SENP6 conf: human SENP6 inhibition, confirmed. inhibition, % at 12.5 µM. shares compounds with SENP7 inh. AID 488915. recombinant SENP6, Z-RLRGG-aminoluciferin luminescence. 58% of 6,200 active
SENP7 confirm: confirmation of human SENP7 protease inhibitors; inhibition, % at 12.5 µM; 69% of 6,200 active; recombinant SENP7, Z-RLRGG-aminoluciferin luminescence, 40 min; shares compounds with SENP7 inh
Casp3 SENP sel: selectivity test for SENP inhibitors: human caspase-3 inhibition; purified caspase-3, Z-DEVD-aminoluciferin luminescence, 60 min; inhibition, % at 12.5 µM; AID 488918; 60% of 6,200 active; shares compounds with SENP7 inh;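 active = mean inhibition above about 50%, limit read from the data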;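 also: plate controls were enzyme with DMSO for no effect and wells without caspase-3 for full effect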
Target sequence (P42574 28-227 limits assumed): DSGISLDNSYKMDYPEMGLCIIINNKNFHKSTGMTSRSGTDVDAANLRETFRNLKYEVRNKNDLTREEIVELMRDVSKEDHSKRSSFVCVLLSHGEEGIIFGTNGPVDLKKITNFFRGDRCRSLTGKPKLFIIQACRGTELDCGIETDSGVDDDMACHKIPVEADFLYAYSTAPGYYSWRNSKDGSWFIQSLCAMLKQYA
SENP luc ctr: counter-screen for SENP inhibitors: luminescence interference; shares compounds with SENP7 inh; Pre-incubated SENP8/Z-RLRGG-aminoluciferin, luciferase luminescence interference; inhibition, % at 12.5 µM; 39% of 6,200 active; AID 488919;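 active = mean inhibition above about 50% when retested at one dose, limit read from the data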;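 also: plate controls were DMSO wells with completed reaction for no effect and substrate without enzyme for full effect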
* = called active by the depositor.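 The calls were made as follows, unless noted: active = mean inhibition above about 50% in the one-dose retest (limit read from the data); inactive = the rest.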

How did NC(N)=NN=Cc1cn(-c2ccccc2)nc1-c1cccs1 do in these assays?
UCH37 DUB inh: -9

Results for CCOC(=O)c1cc(C(O)(C(=O)OC)C(F)(F)F)c(N=CN(C)C)o1 (stereo not drawn) ?
UCH37 DUB inh: 10

How did NNCc1cccc(O)c1 do in these assays?
UCH37 DUB inh: 0; SENP7 inh: 56*; SENP1 FRET inh: 4; SENP8 block-1: 7; SENP8 block-2: 72*; SENP6 block: 81*; SENP8 confirm: 18; SENP6 conf: 20; SENP7 confirm: 55*; Casp3 SENP sel: 52*; SENP luc ctr: 73*

How did CCCCCC(=NO)c1c(C)[nH]c2ccccc12 do in these assays?
UCH37 DUB inh: 1

What do the screens show for `CCCOC(=O)c1c(N)n(Cc2cccs2)c2nc3ccccc3nc12`?
UCH37 DUB inh: -322; SENP7 inh: -2; SENP1 FRET inh: -73; SENP8 block-1: -284; SENP8 block-2: -2; SENP6 block: 5

Results for CCC(CC(c1ccccc1)c1c(O)c2ccccc2oc1=O)=NNC(N)=S (stereo not drawn) ?
UCH37 DUB inh: -2

Results for CCCNC(=O)c1c(N)n(CC2CCCO2)c2nc3ccccc3nc12 (stereo not drawn) ?
UCH37 DUB inh: inactive; SENP7 inh: 79*; SENP1 FRET inh: -26; SENP8 block-1: -297; SENP8 block-2: 94*; SENP6 block: 94*; SENP8 confirm: 9; SENP6 conf: 56*; SENP7 confirm: 34; Casp3 SENP sel: -2; SENP luc ctr: -2

Results for NC(N)=NN=Cc1ccc(N2CCOCC2)cc1 ?
UCH37 DUB inh: -80

What do the screens show for `N/C(=N\[N+](=O)[O-])N/N=C/c1ccc(O)cc1`?
SENP7 inh: 79*; SENP1 FRET inh: 1; SENP8 block-1: 13; SENP8 block-2: 67*; SENP6 block: 92*; SENP8 confirm: 78*; SENP6 conf: 75*; SENP7 confirm: 91*; Casp3 SENP sel: 92*; SENP luc ctr: 81*

What do the screens show for `CC(=NNP(=S)(c1ccccc1)c1ccccc1)c1ccc(O)cc1O`?
UCH37 DUB inh: 5

How did CCNCC(O)c1cccc(O)c1 (stereo not drawn) do in these assays?
UCH37 DUB inh: 1; SENP7 inh: -7; SENP1 FRET inh: 2; SENP8 block-1: 3; SENP8 block-2: -7; SENP6 block: -10

What do the screens show for `Nc1c(C(=O)NCCCc2ccccc2)c2nc3ccccc3nc2n1Cc1cccs1`?
UCH37 DUB inh: -462; SENP7 inh: 35; SENP1 FRET inh: -19; SENP8 block-1: -285; SENP8 block-2: 46; SENP6 block: 60*; SENP8 confirm: -18; SENP6 conf: 11; SENP7 confirm: 0; Casp3 SENP sel: -5; SENP luc ctr: -6

Results for CC(C)OCCCNC(=O)c1c(N)n(CC2CCCO2)c2nc3ccccc3nc12 (stereo not drawn) ?
UCH37 DUB inh: inactive; SENP7 inh: 66*; SENP1 FRET inh: -24; SENP8 block-1: -266; SENP8 block-2: 92*; SENP6 block: 94*; SENP8 confirm: -20; SENP6 conf: 12; SENP7 confirm: 4; Casp3 SENP sel: -8; SENP luc ctr: -15

How did C=C1[C@@H](O)[C@]23C[C@@H]1[C@@H](O)C[C@H]2[C@@]12C4[C@@H]3C[C@@H]1[C@@](C)(CC[C@@H]2O)CN4CC do in these assays?
UCH37 DUB inh: 3

What do the screens show for `CC(C)C[C@H]1C(=O)N2CCCC2[C@]2(O)O[C@](NC(=O)[C@@H]3C=C4c5cccc6[nH]cc(c56)CC4N(C)C3)(C(C)C)C(=O)N12` (stereo partly drawn)?
UCH37 DUB inh: -17; SENP7 inh: 33; SENP1 FRET inh: -29; SENP8 block-1: -389; SENP8 block-2: 42; SENP6 block: 54*; SENP8 confirm: 17; SENP6 conf: 30; SENP7 confirm: 10; Casp3 SENP sel: 6; SENP luc ctr: -2

How did C=C1[C@@H](C)[C@H]2[C@H](Cc3ccccc3)NC(=O)[C@]23OC(=O)C=C[C@H](O)CCC[C@@H](C)CC=C[C@H]3[C@@H]1O do in these assays?
UCH37 DUB inh: 1

What do the screens show for `N/C(=N\N=C\c1ccc(O)cc1O)N[N+](=O)[O-]`?
SENP7 inh: 52*; SENP1 FRET inh: -27; SENP8 block-1: 12; SENP8 block-2: 51*; SENP6 block: 15; SENP8 confirm: 61*; SENP6 conf: 60*; SENP7 confirm: 86*; Casp3 SENP sel: 88*; SENP luc ctr: 68*

Results for Cc1cc(N=Nc2ccccc2C)ccc1N ?
UCH37 DUB inh: 9; SENP7 inh: 86*; SENP1 FRET inh: 2; SENP8 block-1: 55*; SENP8 block-2: 76*; SENP6 block: 90*; SENP8 confirm: 81*; SENP6 conf: 82*; SENP7 confirm: 96*; Casp3 SENP sel: 49; SENP luc ctr: 86*

What do the screens show for `CCCCCCn1c(N)c(C(=O)NCCN2CCOCC2)c2nc3ccccc3nc21`?
UCH37 DUB inh: -102; SENP7 inh: 22; SENP1 FRET inh: -25; SENP8 block-1: -432; SENP8 block-2: 7; SENP6 block: 36

How did CC(C)OC(=O)c1c(N)n(CC2CCCO2)c2nc3ccccc3nc12 (stereo not drawn) do in these assays?
UCH37 DUB inh: inactive; SENP7 inh: 39; SENP1 FRET inh: -127; SENP8 block-1: inactive; SENP8 block-2: 39; SENP6 block: 51*; SENP8 confirm: 6; SENP6 conf: 3; SENP7 confirm: 0; Casp3 SENP sel: -2; SENP luc ctr: -1

How did CC(=NO)c1ccc2ccc3ccccc3c2c1 do in these assays?
UCH37 DUB inh: 3

How did COc1ccc(-c2cc(=Nc3ccccc3)c3cc(C)ccc3o2)cc1 do in these assays?
UCH37 DUB inh: 0; SENP7 inh: 68*; SENP1 FRET inh: 4; SENP8 block-1: -340; SENP8 block-2: 22; SENP6 block: 69*; SENP8 confirm: 12; SENP6 conf: 7; SENP7 confirm: 0; Casp3 SENP sel: 7; SENP luc ctr: 13
